Experimental findings from ChEMBL document CHEMBL1157419, “Bioactive isocoumarins isolated from the endophytic fungus Microdochium bolleyi” (2008) are described below.

The subject of test [1] is [Chlorella] fusca. Nature of the test: Antimicrobial activity against Chlorella fusca by agar diffusion method. In kind it is functional, Scenedesmus fuscus. An outline of the steps: (§1)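 Test substance dissolved in acetone at 1 mg/mL, and 50 µL (50 µg) pipetted onto a sterile 9 mm filter disk. Disk laid on MPY agar, then sprayed with a suspension of the fungus M. violaceum or the alga C. fusca. Acetone tested as a solvent control.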
In general terms: In agar diffusion tests the substance spreads into inoculated agar from a disc or well.

In test [2] the test system is Priestia megaterium. Nature of the test: Antimicrobial activity against Bacillus megaterium by agar diffusion method. The test is classed as functional. An outline of the steps: (§2)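 Test substance dissolved in acetone at 1 mg/mL, and 50 µL (50 µg) applied to a sterile 9 mm filter disk. Disk placed on NB agar, then sprayed with a suspension of the test bacterium (E. coli Gram-negative; B. megaterium Gram-positive). Acetone run as a solvent control.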

The test system of test [3] is Escherichia coli. Nature of the test: Antimicrobial activity against Escherichia coli by agar diffusion method. The test is classed as functional. An outline of the steps: as §2
Test [4] deals with Microbotryum violaceum. Nature of the test: Antimicrobial activity against Microbotryum violaceum by agar diffusion method. The test is classed as functional. Summed up:
as §1

Turning to `CN(C)[C@@H]1C(O)=C(C(N)=O)C(=O)[C@@]2(O)C(O)=C3C(=O)c4c(O)cccc4[C@@](C)(O)[C@H]3C[C@@H]12` [TETRACYCLINE], the “inhibition zone (IZ)” value is on record as 0 mm in test [1], 18 mm in test [2], 18 mm in test [3] and 10 mm in test [4].

On to `COc1cc2c(c(O)c1OC)C(=O)O[C@@H]1C[C@H](C[C@H](C)O)O[C@H]21`, for which the “inhibition zone (IZ)” value in test [1] was 10 mm; in test [2] it was 6 mm; in test [3] it was 8 mm; in test [4], 9 mm.

On to NYSTATIN, for which the inhibition zone (IZ) is 20 mm in test [1] (Scenedesmus fuscus), 0 mm in test [2], 0 mm in test [3] and 0 mm in test [4].

For the molecule `CCC[C@@H](O)C[C@H]1OC(=O)c2c(cc(OC)c(OC)c2O)[C@H]1O`, the “inhibition zone (IZ)” value in test [1] stood at 10 mm; in test [2], 7 mm; in test [3], 10 mm; in test [4], 9 mm.

Take `COc1cc2c(c(O)c1OC)C(=O)O[C@@H]1C[C@H](C[C@@H](C)O)O[C@H]21`: the “inhibition zone (IZ)” value in test [1] came to 6 mm; in test [2] it was 0 mm; in test [3], 0 mm; in test [4], 7 mm.

On to `C[C@@H]1C[C@@H]([C@H](O)CC2CC(=O)NC(=O)C2)C(=O)[C@@H](C)C1` [CYCLOHEXIMIDE], for which the “inhibition zone (IZ)” value in test [1] turned out to be 50 mm; in test [2], 0 mm; in test [3] it was 0 mm; in test [4] it was 35 mm.

Regarding `CCC[C@H]1C[C@H]2OC(=O)c3c(cc(OC)c(OC)c3O)[C@H]2O1` [MONOCERIN], the “inhibition zone (IZ)” value in test [1] amounted to 8 mm; in test [2], 6 mm; in test [3] it was 10 mm; in test [4], 23 mm.
